Compound activity from PubChem BioAssay.
Rows were chosen to be rich in hits. Some 2.9% of all compounds tested hit in one or more screens of this group.
5HT1a antag = human 5-HT1a receptor antagonists, primary screen, cell-based, CHO, Ga15 NFAT-bla reporter; 5-hydroxytryptamine receptor 1A (Homo sapiens), P08908; CHO 5-HT1a Ga15 NFAT-bla reporter, antagonist mode; inhibition, % at 10 µM; 62,000 compounds, 0.68% hits;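 active = inhibition above the mean of all tested compounds plus 3 SD, cut at about 43% in these data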;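 note: receptor stimulated by 5-CT agonist at 100 nM near EC80; beta-lactamase reporter measured by ratiometric fluorescence of a cleavable substrate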
Target sequence (P08908 whole entry, looked up): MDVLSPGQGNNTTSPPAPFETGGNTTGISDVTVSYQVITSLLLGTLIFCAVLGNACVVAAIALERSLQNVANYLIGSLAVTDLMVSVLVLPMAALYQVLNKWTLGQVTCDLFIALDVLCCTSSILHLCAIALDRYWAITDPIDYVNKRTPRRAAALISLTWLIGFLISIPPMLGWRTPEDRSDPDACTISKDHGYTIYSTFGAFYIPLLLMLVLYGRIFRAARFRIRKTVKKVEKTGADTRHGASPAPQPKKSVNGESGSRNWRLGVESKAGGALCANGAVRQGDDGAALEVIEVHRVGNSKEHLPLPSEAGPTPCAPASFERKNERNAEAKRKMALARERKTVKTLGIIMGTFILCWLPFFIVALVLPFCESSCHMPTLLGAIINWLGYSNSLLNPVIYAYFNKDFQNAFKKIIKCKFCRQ
HTR1E agonist = 5-HT1E receptor agonists, primary screen, cell-based, HTS. activation, % at 6 µM. 65,000 compounds, 0.69% hits. AID 574, 2007. 5-hydroxytryptamine receptor 1E (Homo sapiens), P28566. CHO 5-HT1E Ga15 NFAT-bla reporter, FRET; 0% DMSO wells, 100% control agonist wells;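 active = activation above a set limit, the screen-wide mean activation plus 3 SD, cut at about 8.5% in these data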;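 note: 100% = positive control agonist at 1 µM giving full maximal response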
S1P3 ag = human S1P3 receptor agonists, primary screen, cell-based, primary and confirmation, NFAT-BLA reporter. Sphingosine 1-phosphate receptor 3 (Homo sapiens), Q99500. S1P3 NFAT-BLA reporter cells, agonism, FRET ratio; relative to 1 µM S1P, basal subtracted. activation, % at 4.5 µM. 60,000 compounds, 0.1% hits. AID 373, 2006;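 active = activation above the screen-wide mean plus 3 SD, cut at about 4.5% in these data, passing the limit was not always enough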
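Assay system: CHO cells stably expressing human S1P3, Gα16 and NFAT-β-lactamase reporter. Timing: overnight plating, 4 h compound 37 °C, 2 h substrate RT. Signal: β-lactamase FRET emission ratio 460/535 nm. Measure: percent activation versus median 1 µM S1P response, basal-subtracted, per plate. Repeats: primary screen single test, confirmation screen in triplicate.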
HTR1A agonist = human 5-HT1a receptor agonists, primary screen, cell-based, CHO, Ga15 NFAT-bla reporter | CHO 5-HT1a Ga15 NFAT-bla reporter, FRET ratio; 0% basal, 100% maximal reference agonist | AID 567, 2006 | 65,000 compounds, 0.56% hits | activation, % at 10 µM;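 active = activation above the screen-wide mean activation plus 3 SD, cut at about 19% in these data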;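 note: 0% = DMSO wells and 100% = 5-CT at EC100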
S1P1 ag-PAM = S1P1 agonists and agonism potentiators, primary screen, cell-based, primary and confirmation screens, CRE-bla reporter. Sphingosine 1-phosphate receptor 1 (Homo sapiens), P21453. S1P1 CRE-bla cells, forskolin, beta-lactamase FRET, potentiator mode; S1P1 agonist co-added at EC20, 2 nM; 100% = saturating reference agonist, 0% = basal. activation, % at 9.5 µM. 56,000 compounds, 0.57% hits. AID 449, 2006;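 active = activation above a cutoff set at the mean activation of all tested compounds plus 3 SD, cut at about 54% in these data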;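 note: forskolin at 4 µM as EC80 and the EC20 agonist is SEW2871; 100% = SEW2871 at its EC100 plus forskolin at EC80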
HTR1E antagonist = 5-HT1E receptor antagonists, primary screen, cell-based, HTS; 5-hydroxytryptamine receptor 1E (Homo sapiens), P28566; CHO 5-HT1E Ga15 NFAT-bla reporter, FRET, antagonist; inhibition, % at 6 µM; 65,000 compounds, 0.99% hits;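 active = inhibition above a set limit, the mean inhibition across every tested compound plus 3 SD, cut at about 29% in these data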;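 note: signal is the 460 over 535 nm emission ratio of beta-lactamase substrate; 0% = agonist plus DMSO wells and 100% = wells without agonist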
Starred values were filed as active, the others as inactive.

What do the screens show for `O=C(O)C1CCCCC1C(=O)NCCc1ccncc1` (configuration not stated)?
5HT1a antag: 1; HTR1E agonist: -1; S1P3 ag: 0; HTR1A agonist: -4; S1P1 ag-PAM: -20; HTR1E antagonist: 0

Results for COc1ccccc1-c1noc(-c2ccccc2)n1 ?
5HT1a antag: 20; HTR1E agonist: -1; S1P3 ag: 0; HTR1A agonist: -2; S1P1 ag-PAM: 25; HTR1E antagonist: -7

What do the screens show for `CN1CCCc2cc3c(C(F)(F)F)cc(=O)oc3nc21`?
5HT1a antag: 19; HTR1E agonist: 2; S1P3 ag: 0; HTR1A agonist: 5; HTR1E antagonist: 41*

What do the screens show for `CCCc1cc(C(=O)NC2CCCCC2)no1`?
5HT1a antag: 11; HTR1E agonist: 0; S1P3 ag: 0; HTR1A agonist: -1; S1P1 ag-PAM: 3; HTR1E antagonist: 11

Results for CCCn1c(NC(=O)c2ccccc2)nc2ccccc21 ?
5HT1a antag: 34; HTR1E agonist: 0; S1P3 ag: -2; HTR1A agonist: 0; S1P1 ag-PAM: -30; HTR1E antagonist: -10

What do the screens show for `CCCCCOC(=O)NCC(O)c1ccccc1` (configuration not stated)?
5HT1a antag: -4; HTR1E agonist: -1; S1P3 ag: -1; HTR1A agonist: 1; S1P1 ag-PAM: -38; HTR1E antagonist: -3

What do the screens show for `CN1CCCN(C(=O)Cc2c(Cl)cccc2Cl)c2nc3ccccc3nc21`?
5HT1a antag: -11; HTR1E agonist: 1; S1P3 ag: 1; HTR1A agonist: 3; S1P1 ag-PAM: -73; HTR1E antagonist: -2

How did CCOC(=O)c1c(-c2ccc(C)o2)csc1NC(=O)COC(=O)c1cccs1 do in these assays?
5HT1a antag: 50*; HTR1E agonist: 1; S1P3 ag: 1; HTR1A agonist: 2; S1P1 ag-PAM: 6; HTR1E antagonist: 1

What do the screens show for `Cc1oc(-c2ccc(Cl)cc2)nc1CN1CCCC(C(=O)N2CCN(C(=O)c3ccco3)CC2)C1` (configuration not stated)?
5HT1a antag: -2; HTR1E agonist: 0; S1P3 ag: -2; HTR1A agonist: 1; S1P1 ag-PAM: 22; HTR1E antagonist: -8

What do the screens show for `CCOc1ccc(N(CC(=O)Nc2ccccc2C)S(=O)(=O)c2c(C)noc2C)cc1`?
5HT1a antag: 30; HTR1E agonist: 0; S1P3 ag: -2; HTR1A agonist: 0; S1P1 ag-PAM: 1; HTR1E antagonist: 46*

Results for COc1ccc(-c2nc(-c3cccs3)c(-c3cccs3)[nH]2)cc1O ?
5HT1a antag: 24; HTR1E agonist: -1; S1P3 ag: -1; HTR1A agonist: 2; S1P1 ag-PAM: -22; HTR1E antagonist: 7

Results for O=C(Nc1ccc2c(c1)OCO2)c1cccc2c1C(=O)N(Cc1cccnc1)C2 ?
5HT1a antag: -10; HTR1E agonist: 1; S1P3 ag: 0; HTR1A agonist: -1; S1P1 ag-PAM: -9; HTR1E antagonist: 1

How did N#CCSc1nnc(-c2ccccc2)c(-c2ccccc2)n1 do in these assays?
5HT1a antag: -7; HTR1E agonist: 0; S1P3 ag: 6.3*; HTR1A agonist: 0; S1P1 ag-PAM: 22; HTR1E antagonist: 2

What do the screens show for `N#CC1=C(O)C(c2ccccc2)n2c1nc(=O)c1ccccc12` (configuration not stated)?
5HT1a antag: -4; HTR1E agonist: -1; S1P3 ag: -1; HTR1A agonist: -1; S1P1 ag-PAM: -18; HTR1E antagonist: -13

How did CC(=O)Nc1nc2n(n1)C(c1ccccc1)C=C(c1ccccc1)N2 (configuration not stated) do in these assays?
5HT1a antag: 30; HTR1E agonist: -1; S1P3 ag: -2; HTR1A agonist: -2; HTR1E antagonist: 34*

Results for Clc1ccccc1N1CCN(c2ncnc3nc[nH]c23)CC1 ?
5HT1a antag: -5; HTR1E agonist: 0; S1P3 ag: -2; HTR1A agonist: 66*; S1P1 ag-PAM: 0; HTR1E antagonist: 28

What do the screens show for `O=C(O)C1CCCCC1C(=O)N1CC=C(c2ccccc2)CC1` (configuration not stated)?
5HT1a antag: 3; HTR1E agonist: 22*; S1P3 ag: -1; HTR1A agonist: 6; S1P1 ag-PAM: 12; HTR1E antagonist: 3

How did N#Cc1c(-c2ccco2)cc(C2CC2)nc1N do in these assays?
HTR1E agonist: -1; S1P3 ag: -3; HTR1A agonist: 4; S1P1 ag-PAM: -51; HTR1E antagonist: 24

How did COc1ccc(CCNc2c(C)c(C)nc3ncnn23)cc1 do in these assays?
5HT1a antag: 11; HTR1E agonist: 0; S1P3 ag: 2; HTR1A agonist: -2; S1P1 ag-PAM: 134*; HTR1E antagonist: 12

Results for CCCc1cc(=O)oc2c(C)c3occ(C)c3cc12 ?
5HT1a antag: 40; HTR1E agonist: 0; S1P3 ag: 0; HTR1A agonist: -1; HTR1E antagonist: 39*

Results for Cc1oc(-c2ccc(Cl)cc2)nc1CN1CCCC(C(=O)NCCCN2CCOCC2)C1 (configuration not stated) ?
5HT1a antag: 0; HTR1E agonist: 23*; S1P3 ag: -1; HTR1A agonist: -4; S1P1 ag-PAM: -11; HTR1E antagonist: -3

How did CN(C)CCCN(CCCNC(=O)/C=N/O)Cc1ccccc1 do in these assays?
HTR1E agonist: 26*; S1P3 ag: -2; HTR1A agonist: -3; S1P1 ag-PAM: 5; HTR1E antagonist: 5

Results for Clc1cccc(N2CCN(CCNc3nc4ccccc4n4cnnc34)CC2)c1 ?
5HT1a antag: 17; HTR1E agonist: 8.9*; S1P3 ag: -1; HTR1A agonist: 6; S1P1 ag-PAM: -13; HTR1E antagonist: 6

Results for OC1CCN(c2c3c(nc4cc(-c5cccc(F)c5)nn24)CCCC3)CC1 ?
5HT1a antag: 2; HTR1E agonist: 0; HTR1A agonist: 1; HTR1E antagonist: 31*

What do the screens show for `Oc1ccccc1-c1cc(-c2ccccc2Cl)[nH]n1`?
5HT1a antag: 24; HTR1E agonist: 1; S1P3 ag: -1; HTR1A agonist: -5; S1P1 ag-PAM: 17; HTR1E antagonist: -4
